# Experimental data: PubChem BioAssay AID504414 (Broad Institute, 2011)
# Hit rate of the full screen: of about 330,000 compounds, about 55 (0.02%) were called active.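 Rule for the calls: active = highest replicate inhibition of at least 40%; inactive = the rest.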 The sample as a whole holds a higher share of actives than the screen did.
# Molecular target: Golgi-associated PDZ and coiled-coil motif-containing protein (Homo sapiens) (UniProt Q9HD26)
# Test: CAL PDZ peptide-binding inhibitors, primary screen, biochemical, fluorescence polarization, Cer-tagged CAL PDZ, HTS (AID 504414);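 note: plate controls were DMSO neutral control wells for no effect and unlabeled competitor peptide control wells for full effect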
# Conditions: purified CAL PDZ, TMR-peptide fluorescence polarization, 1 h; at 20 µM; stronger effect = higher value
# Summary of the method: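 Read-out basis: mP drop reported as inhibition | Assay system: Tagged CAL PDZ protein CerCALP, purified | Benchmarks: Unlabelled peptide for full inhibition, DMSO wells as neutral | Schedule: 1 h incubation at room temperature before polarization reading | Buffer or medium: Sodium phosphate/NaCl buffer pH 7.4 with TCEP, IgG, Thesit | Doses: Single point, 20 µM | Measured by: Fluorescence polarization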
row,Structure (SMILES),inhibition
1,O=C(/C=C/Nc1ccc(S(=O)(=O)Nc2cnc3ccccc3n2)cc1)c1cccnc1,-1.99% (inactive)
2,CCCCC(CC)CNCc1cccn1CCN1CCOCC1 (stereo unspecified),0.235% (inactive)
3,CCC1([N+](=O)[O-])COC(c2ccc(C)cc2)OC1 (stereo unspecified),-0.14% (inactive)
4,CN1/C(=c2/s/c(=C3/C(=O)N(c4ccccc4)NC3=Nc3ccccc3)n(C)c2=O)C(C)(C)c2ccccc21,0.46% (inactive)
5,CC(C)NC(=O)Nc1cccc2c1O[C@H](CN(C)S(=O)(=O)c1cccs1)[C@@H](C)CN([C@H](C)CO)C2=O,-1.8% (inactive)
6,CCC(C)Sc1nc2c(cnn2-c2ccc(F)cc2)c(=O)[nH]1 (stereo unspecified),-0.979% (inactive)
7,CCCCCc1nnc(NC(=O)c2ccc(=O)n(C)n2)s1,176% (active)
8,Cc1ccc(C(=O)NNC(=O)OC(C)(C)C)c(Cl)c1,-1.58% (inactive)
9,COc1ccc(-n2c(O)c(C=NCC(c3ccco3)N3CCCC3)c3ccccc3c2=O)cc1OC (stereo unspecified),-2.24% (inactive)
10,O=C(O)c1ccc(-n2nc(-c3ccccc3)c3ccccc3c2=O)cc1,-0.73% (inactive)
11,COCCN(C(=S)Nc1ccccc1OC)C1CCN(C(C)C)CC1,61.8% (active)
12,O=C(O)CCC(=O)Nc1ccc(OCC2CCCO2)cc1 (stereo unspecified),-0.764% (inactive)
13,COC(=O)c1cc(NC2c3ccccc3C(=O)N2c2ccc(Cl)cn2)cc(C(=O)OC)c1 (stereo unspecified),1.56% (inactive)
14,O=C(Cc1ccc(NC(=O)C2CCCN(C(=O)CCc3ccccc3)C2)cc1)Nc1ccc(C(=O)N2CCOCC2)cc1 (stereo unspecified),-1.16% (inactive)
15,CCN(CC)CCN1C(=O)C2C(C(=O)Nc3ccc(Br)cc3)C3C=CC2(O3)C1C(=O)NC1CCCCC1 (stereo unspecified),0.206% (inactive)
16,Cc1cccc(NC(=O)c2ccc(OCC(=O)NCc3ccccc3)cc2)c1C,0.0994% (inactive)
17,COc1ccccc1-n1ccnc(SCC(=O)NC2CCCCC2)c1=O,-0.307% (inactive)
18,CCCCCCCCCCOC(=O)C[N+](C)(C)CC1CCCCC1O (stereo unspecified),-1.83% (inactive)
19,CC(=O)C1=C(C)NC2=C(C(=O)CC(C)(C)C2)C1C (stereo unspecified),-0.554% (inactive)
20,COc1ccccc1C(=O)COC(=O)CNS(=O)(=O)c1ccc(NC(C)=O)cc1,-3.17% (inactive)
21,COc1cc(NC(=O)c2cccs2)ccc1NC(=O)c1ccccc1Cl,52% (active)
22,Cc1cccc(NC(=O)CSc2nnc(CCNC(=O)OC(C)(C)C)o2)c1C,0.572% (inactive)
23,CCCCn1c(N)c(N(CCOC)C(=O)c2oc3ccc(OC)cc3c2C)c(=O)[nH]c1=O,-1.98% (inactive)

row,Structure (SMILES),inhibition
1,C#CCN1CC(C)/C(=N/O)CC1C (stereo unspecified),-0.192% (inactive)
2,CCOC(=O)c1nc(-c2ccc3c(c2)OCO3)[nH]c1C,-0.475% (inactive)
3,O=C(O)C1C2C=CC(O2)C1C(=O)Nc1ccccn1 (stereo unspecified),0.325% (inactive)
4,O=C(OCC(=O)N1CCCCCC1)c1ccc(Br)c(S(=O)(=O)N2CCOCC2)c1,0.404% (inactive)
5,CC(=O)Nc1ccc(-c2cn3cccnc3n2)cc1,-1.06% (inactive)
6,O=S(=O)(NC1CCCCC1N1CCC(O)CC1)c1ccc(Cl)cc1 (stereo unspecified),-0.646% (inactive)
7,COc1ccccc1N(CC(=O)NC1CCCC1)C(=O)C1(C)CC(=O)N=C2C=CC(C)=CN21 (stereo unspecified),-1% (inactive)
8,O=C1NC(c2ccccc2)CCC1(Cl)Cl (stereo unspecified),-0.102% (inactive)
9,CC(=O)c1c(O)cc2n(c1=O)-c1ccc(Cl)cc1C2(C)C,-2.37% (inactive)
10,COc1ccc(/C=C/C(=O)NC(=S)N2CCCC(C(N)=O)C2)cc1 (stereo unspecified),-0.891% (inactive)
11,O=C(CCl)NNc1cccc(Cl)n1,-0.466% (inactive)
12,CC1CN(C(=S)Nc2ccc(Br)cc2Cl)CC(C)O1 (stereo unspecified),0.196% (inactive)
13,Nc1cc2c(cc1Br)-c1ccc(F)cc1C2=O,-0.277% (inactive)
14,Cc1ccc(S(=O)(=O)N(CC(O)CN2C(=O)NC(C)(C)C2=O)c2cccc([N+](=O)[O-])c2)cc1 (stereo unspecified),-1.82% (inactive)
15,CC(=O)c1c(C)[nH]c(C(=O)Nc2cc(S(=O)(=O)N(C)C)ccc2C)c1C,-0.89% (inactive)
16,O=c1c2ccccc2cnn1Cc1n[nH]c(=S)n1-c1ccccc1F,0.871% (inactive)
17,Clc1cc(-c2ccc(/C=N/n3cnnc3)o2)ccc1Br,-4.91% (inactive)
18,O=C(NCCCN1CCCC1=O)c1cccc(S(=O)(=O)NCc2ccccc2)c1,-2.23% (inactive)
19,Cc1sc2ncn(CC(=O)NCCN(C)C)c(=O)c2c1S(=O)(=O)N1CCC(C)CC1,-1.98% (inactive)
20,CCOC(=O)C(C)n1cnc2scc(-c3ccc(C)c(C)c3)c2c1=O (stereo unspecified),-1.15% (inactive)
21,CCc1ccc(OCC(=O)OC(C)C(=O)NC2CC2)cc1 (stereo unspecified),-0.543% (inactive)
22,Cc1nc(CN(C)C(=O)CC2C(=O)NCCN2Cc2ccc(F)cc2)cs1 (stereo unspecified),-1.72% (inactive)
23,COc1ccccc1C1C(C(N)=O)=C(C)Nc2nc(CCCO)nn21 (stereo unspecified),-0.498% (inactive)

row,Structure (SMILES),inhibition
1,Cc1onc(-c2c(F)cccc2Cl)c1C(=O)OCC(=O)N1C(C)CCCC1C (stereo unspecified),-0.828% (inactive)
2,Cc1nc(-c2ccccc2)sc1-c1nnc(C2CC2)o1,-0.361% (inactive)
3,CCN(C(=O)Cc1nc(N)n[nH]1)C1(C(=O)Nc2ccccc2)CCCCC1,-0.615% (inactive)
4,Cc1ccccc1NC(=O)CCOc1ccccc1,-0.379% (inactive)
5,COc1cc2c(cc1OC)C1C(=O)c3cc(OS(C)(=O)=O)c(OC)cc3C1N(C)C2=O (stereo unspecified),-0.086% (inactive)
6,CCOC(=O)C1Sc2[nH]c(=O)sc2C(c2ccc(Cl)cc2)C1C(=O)OCC (stereo unspecified),0.946% (inactive)
7,CCOc1cc(/C=N/NC(=O)c2ccc(CSc3nncn3C)cc2)ccc1OCC(=O)N1CCOCC1,-3.73% (inactive)
8,Cc1ccnc(NC(=O)C2CCN(S(=O)(=O)c3c(C)c(C)cc(C)c3C)CC2)c1,-2.34% (inactive)
9,Cc1ccccc1OCCC(=O)OCC(=O)NCCc1ccc(S(N)(=O)=O)cc1,-0.918% (inactive)
10,COC(C(=O)Nc1ccc(S(=O)(=O)Nc2ccc(C)c(C)c2)cc1)c1ccccc1 (stereo unspecified),-3.38% (inactive)
11,Cc1ccc(CNC(=O)C(=O)c2cn(CC(=O)N3CCOCC3)c3ccccc23)cc1,-0.774% (inactive)
12,Cc1cc(C)n(CC(C)NCc2c(C(=O)N3CCOCC3)nc3c(C)cccn23)n1 (stereo unspecified),0.659% (inactive)
13,CCc1c(Nc2ccccc2Cl)nc(N)[nH]c1=O,0.824% (inactive)
14,O=C(Nc1ccc2c(c1)nc1n2CCCCC1)c1cc(S(=O)(=O)N2CCOCC2)ccc1Cl,-2.81% (inactive)
15,COC(=O)c1sc(C(F)(F)F)c(-c2ccccc2)c1S(=O)(=O)N(C)C,-1.85% (inactive)
16,Cc1ccc(S(=O)(=O)N2CCN(C)CC2)cc1C(=O)NC1CCCCC1,-0.886% (inactive)
17,O=C1CS(=O)CN1c1ccc(Oc2ccccc2)cc1 (stereo unspecified),-2.68% (inactive)
18,CN(C)S(=O)(=O)Oc1ccccc1C(=O)Nc1ccccc1Cl,-2.53% (inactive)
19,Cc1cccc(-n2nc3c(c2NC(=O)c2cc4ccccc4o2)CS(=O)(=O)C3)c1,-2.7% (inactive)
20,O=C1COc2c1ccc(O)c2O,-0.377% (inactive)
21,CCCc1nc2scc(-c3ccc(C)cc3)c2c(=O)n1N,-1.81% (inactive)
22,CC(C)(C)NC(=O)CN(C(=O)c1csnn1)c1ccccc1-c1ccccc1,-2.13% (inactive)
23,CSc1ccc(Cl)c(C(=O)OCC(=O)N2CC(C)OC(C)C2)c1 (stereo unspecified),1.25% (inactive)

row,Structure (SMILES),inhibition
1,CCOc1ccc(OCC(=O)OC(C)C(=O)NC2CCCCC2C)cc1 (stereo unspecified),-1.17% (inactive)
2,Cc1cccc(OCCNC(=S)NC(=O)c2cccnc2)c1,-1.24% (inactive)
3,CCOc1ccc(N(CC(=O)Nc2cccc(OC)c2)S(C)(=O)=O)cc1,0.31% (inactive)
4,Cc1ccc(C(=O)O)c(NC=O)c1OCc1ccccc1,-0.888% (inactive)
5,Cc1ccn2c(c1)nc(=O)c1cc(S(=O)(=O)N3CCC(C)CC3)ccc12,-0.295% (inactive)
6,O=C(CN(CC1CCCO1)C(=O)CNS(=O)(=O)c1ccc(Cl)cc1)NCc1ccccc1 (stereo unspecified),-2.47% (inactive)
7,CC1CCCCC1NC(=O)CCS(=O)(=O)c1ccc2c(c1)NC(=O)CO2 (stereo unspecified),-0.536% (inactive)
8,CN(CC(O)COc1ccc(S(=O)(=O)N2CCOCC2)cc1Cl)C1CCCCC1 (stereo unspecified),-0.337% (inactive)
9,CCN(CC)C(=O)CS(=O)CC(=O)Nc1cc(OCCOC)c(Cl)cc1Cl (stereo unspecified),-0.37% (inactive)
10,COc1ccc(CCN(C)C(=O)C23CC4CC(CC(Cl)(C4)C2)C3)cc1OC,-1.39% (inactive)
11,CCOc1ncccc1C(=O)N(CC)CC(=O)Nc1ccc(NC(C)=O)cc1,-1.13% (inactive)
12,CCOCCCN(C)C1CCN(C(=O)c2oc3ccccc3c2NC(=O)Cc2cccc([N+](=O)[O-])c2)CC1,-0.742% (inactive)
13,CC1C(=O)NC(=O)C1c1ccccc1 (stereo unspecified),-1.12% (inactive)
14,O=C(C1CC(=O)N(C2CCCCC2)C1)N1CCN(c2ccccc2)CC1 (stereo unspecified),-3.07% (inactive)
15,COc1ccc(N2CCN(C(=O)c3ccc(N4CCCCS4(=O)=O)cc3)CC2)cc1,-1.77% (inactive)
16,C[C@@H]1C(c2ccc(F)cc2)=NN(c2ccc(Br)cc2)[C@H]1C(=O)N1CCOC1=O,-0.314% (inactive)
17,Cc1c[n+]([O-])ccc1[N+](=O)[O-],0.378% (inactive)
18,C=CCOc1c2ccc(C(=O)N(CC)c3ccc(OC)cc3)cc2nn1C,-0.978% (inactive)
19,Cc1csc(SCC(=O)N(c2ccccc2)C(C)C)n1,-2.45% (inactive)
20,COc1ccc(/C=N/N=C/c2c[nH]c(=O)c(C#N)c2Nc2ccccc2)cc1,-5.96% (inactive)
21,COc1ccc(N(CC(=O)N2CCOCC2)S(=O)(=O)c2ccccc2)cc1Cl,-0.969% (inactive)
22,NC1=NC(=O)C(Cc2cccc(Cl)c2Cl)S1 (stereo unspecified),1.03% (inactive)
